Assay results reported in paper PMC10405366 (Molecular pharmaceutics, 2023).

What was measured:
[1] = tested on: female athymic nude (nu/nu) mice; experiment: Tolerability study: hematology; type: in vivo, mouse
Method in brief: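 Athymic nude mice (n = 5 per group) received test compound or the Tween80:Captex200:saline vehicle IP every 2 days for 14 days. About 2–4 h after the last dose, mice were killed with CO2 and blood was drawn by cardiac puncture. Complete blood counts and serum chemistry were run by a pathology core. Values are given as means ± SD, n = 3–5.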

[2] = Stability in mouse plasma lithium heparin and QC extracts; type: in vitro ADME
[3] = Stability in Tween80:Captex200P:0.9% saline formulation; type: physicochemical
Method in brief: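 The dried succinate was taken up in Tween 80:Captex 200P at 1 mg/mL. It was vortexed 30 s, sonicated 30 min and shaken about 16 h at 100 rpm at room temperature. It was then diluted in 0.9% saline to 0.1 mg/mL and serially diluted to 0.05 and 0.025 mg/mL. At 0, 1 and 4 h, aliquots were diluted 20-fold in acetone, with storage at 4 °C in between. Analysis was by UPLC-PDA-HRMS against acetone standards.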

OVCAR3 = experiment: Cell viability assay; type: cell-based, human; details: OVCAR3
Method in brief: (§1)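 RPMI1640 (OVCAR3, OVCAR4, MDA-MB-435) or DMEM (OVCAR8, MDA-MB-231) was used, with 10% FBS and penicillin/streptomycin. Cells were STR-validated and kept below 20 passages. Cells were plated at 5000 per well overnight, then given test compound at final 0.95–250 nM (nine levels, 0.5% DMSO) for 72 h at 37 °C. Viability was read by CellTiter-Blue absorbance, and IC50 was taken relative to DMSO. Paclitaxel (0.39–100 nM) was the control, with three biological replicates.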

OVCAR4 [4] = experiment: 2D foci assay; type: cell-based, human; details: OVCAR4, 50 nM for 8 h, two weeks colony formation, relative to vehicle
Method in brief: (§2)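 Cells were seeded at 200 per 60 mm dish and left to attach overnight. They were then exposed for 8 h to test compound (50 nM), DMSO vehicle or paclitaxel (10 nM). Medium was replaced and cells grew drug-free for about two weeks (15 days). Colonies were fixed in 4% paraformaldehyde, stained with 0.05% crystal violet, imaged and counted. There were three biological replicates, compared with vehicle by Dunnett's test.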

OVCAR8 [5] = experiment: 2D foci assay; type: cell-based, human; details: OVCAR8, 50 nM for 8 h, two weeks colony formation, relative to vehicle
Method in brief: as §2

[6] = cited from earlier work
OVCAR4 [7] = experiment: Cell viability assay; type: cell-based, human
Method in brief: as §1

OVCAR8 [8] = experiment: Cell viability assay; type: cell-based, human
Method in brief: as §1

[9] = tested on: OVCAR8-RFP cells xenografted IP; experiment: OVCAR8-RFP IP xenograft; type: in vivo, mouse
[10] = 0.114 mg/kg IP every 2 days, 14 days
[11] = 0.285 mg/kg IP every 2 days, 14 days
[12] = 1.14 mg/kg IP every 2 days, removed at 8 days
[13] = 0.10 mg/kg IP every 2 days, 14 days
[14] = 0.25 mg/kg IP every 2 days, 14 days
[15] = 1.00 mg/kg IP every 2 days, removed at 8 days

Molecule `CN1C(=O)[C@]23SS[C@@]1(C)C(=O)N2[C@H]1Nc2ccccc2[C@@]1([C@@]12c4ccccc4N[C@@H]1N1C(=O)[C@]4(C)SS[C@]1(C(=O)N4C)[C@H]2OC(=O)CCC(=O)O)[C@@H]3O` [verticillin A succinate] has an MCH [1, 10] of 14.6 ± 0.2 pg, an MCHC [1, 10] of 32.8 ± 0.6 g/dL and an MCV [1, 10] of 44.4 ± 1.2 fL. It also gave an MPV [1, 10] of 7.9 ± 0.2 fL, a PCT [1, 10] of 0.754 ± 0.093% and a PDW [1, 10] of 47.5 ± 2.5%. For the same molecule, the RBC [1, 10] was 8.95 ± 0.15 M/μL, the RDW [1, 10] was 13.9 ± 0.4% and the “Reticulocyte #” value [1, 10] was 11.3 ± 12.9 K/μL. For the same molecule, the “WBC #” value [1, 10] was 6.52 ± 1.73 K/μL, the “basophil #” value [1, 10] was 0.01 ± 0.01 K/μL and the “eosinophil #” value [1, 10] was 0.01 ± 0.01 K/μL. The hematocrit [1, 10] was 39.7 ± 1.4%, the hemoglobin [1, 10] was 13.0 ± 0.2 g/dL and the “lymphocyte #” value [1, 10] was 3.81 ± 1.09 K/μL. For the same molecule, the “monocyte #” value [1, 10] was 0.36 ± 0.10 K/μL, the “neutrophil #” value [1, 10] was 2.33 ± 0.63 K/μL and the “nucleated RBCs #” value [1, 10] was 0 ± 0 K/μL. For the same molecule, the “platelet #” value [1, 10] was 954 ± 118 K/μL, the reticulocyte [1, 10] was 0.13 ± 0.14% and the MCH [1, 11] was 14.7 ± 0.2 pg. It also gave an MCHC [1, 11] of 32.9 ± 0.8 g/dL, an MCV [1, 11] of 44.7 ± 0.9 fL and an MPV [1, 11] of 7.7 ± 0.07 fL. The PCT [1, 11] was 0.722 ± 0.072%, the PDW [1, 11] was 48.2 ± 2.2% and the RBC [1, 11] was 9.15 ± 0.22 M/μL. The RDW [1, 11] was 14.1 ± 0.6%, the “Reticulocyte #” value [1, 11] was 6.3 ± 13.7 K/μL and the “WBC #” value [1, 11] was 5.99 ± 1.11 K/μL. The “basophil #” value [1, 11] was 0.01 ± 0.01 K/μL, the “eosinophil #” value [1, 11] was 0.02 ± 0.02 K/μL and the hematocrit [1, 11] was 40.9 ± 1.2%. For the same molecule, the hemoglobin [1, 11] was 13.5 ± 1.8 g/dL, the “lymphocyte #” value [1, 11] was 3.12 ± 1.25 K/μL and the “monocyte #” value [1, 11] was 0.20 ± 0.08 K/μL. For the same molecule, the “neutrophil #” value [1, 11] was 2.64 ± 0.54 K/μL, the “nucleated RBCs #” value [1, 11] was 0 ± 0 K/μL and the “platelet #” value [1, 11] was 938 ± 98 K/μL. It also gave a reticulocyte [1, 11] of 0.07 ± 0.15%, an MCH [1, 12] of 15.3 ± 0.4 pg and an MCHC [1, 12] of 32.5 ± 1.1 g/dL. The MCV [1, 12] was 47.2 ± 1.6 fL, the MPV [1, 12] was 7.4 ± 0.1 fL and the PCT [1, 12] was 0.701 ± 0.202%. The PDW [1, 12] was 51.5 ± 1.4%, the RBC [1, 12] was 9.49 ± 0.49 M/μL and the RDW [1, 12] was 15.1 ± 0.2%. The “Reticulocyte #” value [1, 12] was 0 ± 0 K/μL, the “WBC #” value [1, 12] was 6.80 ± 1.14 K/μL and the “basophil #” value [1, 12] was 0.07 ± 0.10 K/μL. For the same molecule, the “eosinophil #” value [1, 12] was 0.10 ± 0.16 K/μL, the hematocrit [1, 12] was 44.7 ± 2.7% and the hemoglobin [1, 12] was 14.5 ± 0.42 g/dL. The “lymphocyte #” value [1, 12] was 2.19 ± 0.61 K/μL, the “monocyte #” value [1, 12] was 0.18 ± 0.04 K/μL and the “neutrophil #” value [1, 12] was 4.26 ± 0.56 K/μL. For the same molecule, the “nucleated RBCs #” value [1, 12] was 0 ± 0 K/μL, the “platelet #” value [1, 12] was 947 ± 271 K/μL and the reticulocyte [1, 12] was 0 ± 0%. The “stability in mouse plasma lithium heparin” value [2] was “poor stability”, the “stability of QC extracts” value ([2]; 4 °C autosampler, after approximately 19 h) was “not stable” and the “verticillin A succinate levels in formulation” value ([3]; 4 h after preparation, stored at 4 °C) was “below the detection limit (BDL) or NF”. The stability in formulation ([3]; Tween80:Captex200P:0.9% saline, 0.1, 0.05 and 0.025 mg/mL, degrades almost immediately to verticillin A) was “not stable”, the “verticillin A succinate levels in formulation” value ([3]; immediately after preparation, all concentration levels tested) was “below the quantitation limit (BQL) or not found/detected (NF)” and the cytotoxic activity (OVCAR3) was “pronounced cytotoxic activities”. The foci formation (OVCAR4 [4]) was “completely abrogated foci formation”, the foci formation (OVCAR8 [5]) was “completely abrogated foci formation” and the solubility [6] was “greatly improved solubility”.

Work on `CN1C(=O)[C@]23SS[C@@]1(C)C(=O)N2[C@H]1Nc2ccccc2[C@@]1([C@@]12c4ccccc4N[C@@H]1N1C(=O)[C@@]4(C)SS[C@]1(C(=O)N4C)[C@H]2O)[C@@H]3O` [verticillin A] yielded an MCH [1, 13] of 14.6 ± 0.2 pg, an MCHC [1, 13] of 32.7 ± 0.7 g/dL and an MCV [1, 13] of 44.6 ± 0.2 fL. It also gave an MPV [1, 13] of 7.9 ± 0.1 fL, a PCT [1, 13] of 0.701 ± 0.065% and a PDW [1, 13] of 47.4 ± 1.9%. The RBC [1, 13] was 9.89 ± 0.33 M/μL, the RDW [1, 13] was 13.8 ± 0.5% and the “Reticulocyte #” value [1, 13] was 0 ± 0 K/μL. For the same molecule, the “WBC #” value [1, 13] was 6.01 ± 1.29 K/μL, the “basophil #” value [1, 13] was 0.02 ± 0.01 K/μL and the “eosinophil #” value [1, 13] was 0.02 ± 0.02 K/μL. For the same molecule, the hematocrit [1, 13] was 44.1 ± 1.4%, the hemoglobin [1, 13] was 14.4 ± 0.3 g/dL and the “lymphocyte #” value [1, 13] was 3.94 ± 1.16 K/μL. For the same molecule, the “monocyte #” value [1, 13] was 0.37 ± 0.09 K/μL, the “neutrophil #” value [1, 13] was 1.65 ± 0.15 K/μL and the “nucleated RBCs #” value [1, 13] was 0 ± 0 K/μL. For the same molecule, the “platelet #” value [1, 13] was 892 ± 74 K/μL, the reticulocyte [1, 13] was 0 ± 0% and the MCH [1, 14] was 15.2 ± 0.4 pg. For the same molecule, the MCHC [1, 14] was 32.6 ± 1.2 g/dL, the MCV [1, 14] was 46.8 ± 1.0 fL and the MPV [1, 14] was 7.6 ± 1.1 fL. For the same molecule, the PCT [1, 14] was 0.735 ± 0.147%, the PDW [1, 14] was 48.7 ± 0.8% and the RBC [1, 14] was 9.28 ± 0.81 M/μL. The RDW [1, 14] was 14.2 ± 0.4%, the “Reticulocyte #” value [1, 14] was 8.6 ± 8.3 K/μL and the “WBC #” value [1, 14] was 4.22 ± 1.68 K/μL. For the same molecule, the “basophil #” value [1, 14] was 0.01 ± 0.01 K/μL, the “eosinophil #” value [1, 14] was 0.02 ± 0.01 K/μL and the hematocrit [1, 14] was 43.5 ± 4.0%. For the same molecule, the hemoglobin [1, 14] was 14.2 ± 1.3 g/dL, the “lymphocyte #” value [1, 14] was 1.72 ± 0.76 K/μL and the “monocyte #” value [1, 14] was 0.18 ± 0.06 K/μL. The “neutrophil #” value [1, 14] was 2.30 ± 0.98 K/μL, the “nucleated RBCs #” value [1, 14] was 0 ± 0 K/μL and the “platelet #” value [1, 14] was 964 ± 203 K/μL. It also gave a reticulocyte [1, 14] of 0.10 ± 0.09%, an MCH [1, 15] of 15.4 ± 0.3 pg and an MCHC [1, 15] of 33.7 ± 0.7 g/dL. It also gave an MCV [1, 15] of 45.5 ± 0.6 fL, an MPV [1, 15] of 7.7 ± 0.2 fL and a PCT [1, 15] of 0.815 ± 0.096%. For the same molecule, the PDW [1, 15] was 47.3 ± 1.7%, the RBC [1, 15] was 9.79 ± 0.75 M/μL and the RDW [1, 15] was 16.2 ± 0.9%. For the same molecule, the “Reticulocyte #” value [1, 15] was 0 ± 0 K/μL, the “WBC #” value [1, 15] was 5.97 ± 1.67 K/μL and the “basophil #” value [1, 15] was 0.01 ± 0.01 K/μL. For the same molecule, the “eosinophil #” value [1, 15] was 0.03 ± 0.01 K/μL, the hematocrit [1, 15] was 44.6 ± 3.4% and the hemoglobin [1, 15] was 15.0 ± 1.0 g/dL. The “lymphocyte #” value [1, 15] was 1.63 ± 1.19 K/μL, the “monocyte #” value [1, 15] was 0.21 ± 0.29 K/μL and the “neutrophil #” value [1, 15] was 4.09 ± 1.30 K/μL. The “nucleated RBCs #” value [1, 15] was 0 ± 0 K/μL, the “platelet #” value [1, 15] was 1057 ± 146 K/μL and the reticulocyte [1, 15] was 0 ± 0%. The cytotoxic activity (OVCAR3) was “pronounced cytotoxic activities”, the cytotoxic activity (OVCAR4 [7]) was “nanomolar cytotoxic activity” and the cytotoxic activity (OVCAR8 [8]) was “nanomolar cytotoxic activity”. For the same molecule, the foci formation (OVCAR4 [4]) was “completely abrogated foci formation”, the foci formation (OVCAR8 [5]) was “completely abrogated foci formation” and the “liver and organ gross morphology” value ([9]; 0.25 mg/kg in DMSO twice weekly for four weeks) was “did not demonstrate changes in liver morphology”. For the same molecule, the tumor burden ([9]; 0.25 mg/kg twice weekly for four weeks, compared to DMSO) was “reduced”.
